Data taken from ChEMBL document CHEMBL1629447, “Antitumor agents 286. Design, synthesis, and structure-activity relationships of 3'R,4'R-disubstituted-2',2'-dimethyldihydropyrano[2,3-f]chromone (DSP) analogues as potent chemosensitizers to overcome multidrug resistance” (2010).
In brackets after ≈: the same amount, converted by molar mass. Activity calls are given as the source filed them. The rule behind the calls is not given here.

Assays:
KBVIN [1] = experiment: Inhibition of Pgp-mediated multidrug resistance in human KBVIN cells assessed as chemosensitization activity measured by increase in vincristine-induced cytotoxicity at 1 ug/mL by SRB assay relative to untreated control; format: cell-based
[2] = Cytotoxicity in human KBVIN cells by SRB assay; format: functional
Procedure, shortened: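 Cellular protein read by sulforhodamine B staining, absorbance 562 nm. GI50 is the concentration giving 50% lower absorbance than untreated cells, taken from replicate dose-response curves.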

KBVIN [3] = experiment: Inhibition of Pgp in human KBVIN cells assessed as facilitation of in calcein-AM accumulation by […]; format: cell-based
Procedure, shortened: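 KB-Vin (MDR) cells, 10,000 per well, adhered one day in medium with 5% FBS. Pre-exposed to test compound at several concentrations for 30 min at 37 °C, then given fresh medium with 1 μM calcein-AM plus compound for 30 min at 37 °C. Washed with cold PBS in low light, lysed in 20 mM Tris-HCl, fluorescence read Ex 494/Em 517 nm. Verapamil as inhibitor control; two or more independent experiments.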

| SMILES | fold change (FC) (KBVIN [1]) | GI50 [2] [µg/mL] | inhibition (KBVIN [3]) |
| --- | --- | --- | --- |
| CCc1cc(=O)c2ccc3c(c2o1)[C@@H](OC(=O)Cc1ccccc1)[C@@H](OC(=O)Cc1ccccc1)C(C)(C)O3 | 81.3 | 8.33 (≈ 15.8 µM) |  |
| CCc1cc(=O)c2ccc3c(c2o1)[C@@H](OC(=O)c1ccccc1C(F)(F)F)[C@@H](OC(=O)c1ccccc1C(F)(F)F)C(C)(C)O3 | < 12.2 | > 31.5 |  |
| CCc1cc(=O)c2ccc3c(c2o1)[C@@H](OC(=O)c1cccc(C(F)(F)F)c1)[C@@H](OC(=O)c1cccc(C(F)(F)F)c1)C(C)(C)O3 | < 12.2 | > 31.5 |  |
| CCc1cc(=O)c2ccc3c(c2o1)[C@@H](OC(=O)Cc1ccc(OC)cc1)[C@@H](OC(=O)Cc1ccc(OC)cc1)C(C)(C)O3 | 34.4 | 13.3 (≈ 22.7 µM) |  |
| CCc1cc(=O)c2ccc3c(c2o1)[C@@H](OC(=O)c1ccc(OC)cc1)[C@@H](OC(=O)c1ccc(OC)cc1)C(C)(C)O3 | 257 | 9 (≈ 16.1 µM) | Active |
| CCc1cc(=O)c2ccc3c(c2o1)[C@@H](OC(=O)/C=C/c1ccc(OC)cc1)[C@@H](OC(=O)/C=C/c1ccc(OC)cc1)C(C)(C)O3 | 287 | > 36.4 |  |
| CCc1cc(=O)c2ccc3c(c2o1)[C@@H](OCc1ccccc1)[C@@H](OCc1ccccc1)C(C)(C)O3 | 40.7 | > 15.7 |  |
| CCCCN(CCCC)C(=O)O[C@@H]1c2c(ccc3c(=O)cc(CC)oc23)OC(C)(C)[C@@H]1OC(=O)N(CCCC)CCCC | < 12.2 | > 20 |  |
| CCc1cc(=O)c2ccc3c(c2o1)[C@@H](OC(=O)c1ccc([N+](=O)[O-])cc1)[C@@H](OC(=O)c1ccc([N+](=O)[O-])cc1)C(C)(C)O3 | 203 | > 34 |  |
| CCc1cc(=O)c2ccc3c(c2o1)[C@@H](OC(=O)C1CCCCC1)[C@@H](OC(=O)C1CCCCC1)C(C)(C)O3 | < 12.2 | > 20 |  |
| CCc1cc(=O)c2ccc3c(c2o1)[C@@H](OC(=O)/C=C/c1ccccc1)[C@@H](OC(=O)/C=C/c1ccccc1)C(C)(C)O3 | 222 | 9.44 (≈ 17.1 µM) |  |
| CCc1cc(=O)c2ccc3c(c2o1)[C@@H](OC(=O)c1cccc(C#N)c1)[C@@H](OC(=O)c1cccc(C#N)c1)C(C)(C)O3 | 160 | > 2.5 |  |
| CCc1cc(=O)c2ccc3c(c2o1)[C@@H](OC(=O)c1cccc(OC)c1)[C@@H](OC(=O)c1cccc(OC)c1)C(C)(C)O3 | 27.1 | > 35.8 |  |
| CCc1cc(=O)c2ccc3c(c2o1)[C@@H](OC(=O)N(CC)CC)[C@@H](OC(=O)N(CC)CC)C(C)(C)O3 | 116 | > 20 |  |
| CCc1cc(=O)c2ccc3c(c2o1)[C@@H](OC(=O)N1CCCC1)[C@@H](OC(=O)N1CCCC1)C(C)(C)O3 | 24.9 | > 20 |  |
| CCc1cc(=O)c2ccc3c(c2o1)[C@@H](OC(=O)N1CCCCC1)[C@@H](OC(=O)N1CCCCC1)C(C)(C)O3 | 22.2 | > 20 |  |
| COc1ccc(CCN(C)CCCC(C#N)(c2ccc(OC)c(OC)c2)C(C)C)cc1OC (configuration not stated) [VERAPAMIL] | 141 | > 31.5 |  |
| CCc1cc(=O)c2ccc3c(c2o1)[C@@H](OC(=O)c1ccccc1OC)[C@@H](OC(=O)c1ccccc1OC)C(C)(C)O3 | 28.1 | > 31.5 |  |
| CCc1ccc(C(=O)O[C@@H]2c3c(ccc4c(=O)cc(CC)oc34)OC(C)(C)[C@@H]2OC(=O)c2ccc(CC)cc2)cc1 | 20.3 | > 13.6 |  |
| CCc1cc(=O)c2ccc3c(c2o1)[C@@H](OC(=O)c1ccc(C(F)(F)F)cc1)[C@@H](OC(=O)c1ccc(C(F)(F)F)cc1)C(C)(C)O3 | 16.3 | > 31.5 |  |
| CCc1cc(=O)c2ccc3c(c2o1)[C@@H](OC(=O)c1ccccc1)[C@@H](OC(=O)c1ccccc1)C(C)(C)O3 | < 12.2 | 8.79 (≈ 17.6 µM) |  |
| CCc1cc(=O)c2ccc3c(c2o1)[C@@H](OC(=O)N(C)C)[C@@H](OC(=O)N(C)C)C(C)(C)O3 | < 12.2 | > 20 |  |
| CCc1cc(=O)c2ccc3c(c2o1)[C@@H](OC(=O)CCc1ccccc1)[C@@H](OC(=O)CCc1ccccc1)C(C)(C)O3 | 106 | 10.1 (≈ 18.2 µM) |  |
| CCc1cc(=O)c2ccc3c(c2o1)[C@@H](OC(=O)c1ccc(C#N)cc1)[C@@H](OC(=O)c1ccc(C#N)cc1)C(C)(C)O3 | 188 | > 5.5 | Active |
| CCc1cc(=O)c2ccc3c(c2o1)[C@@H](OC(=O)c1ccc(C)cc1)[C@@H](OC(=O)c1ccc(C)cc1)C(C)(C)O3 | 349 | 20.6 (≈ 39.1 µM) |  |
